Assays:
5'-nucleotidase = 5'-nucleotidase (Homo sapiens, UniProt P21589); experiment: Inhibition of human CD73 expressed in CHO cells incubated for 60 mins before addition of AMP and further incubated for 60 mins by colorimetric assay; type: cell-based
Summary of the method: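 Thawed stable CD73-CHO cells in HEPES pH 7.4 saline buffer with 0.1% glucose, 1500 cells/well. Preincubated 60 min at 37 °C with 16-point 1:3 compound dilutions (final 100–0 or 0.1–0 μM; 10 or 2% DMSO). 25 μM AMP then added, 60 min at 37 °C/5% CO2. Supernatant phosphate measured with PiColorLock Gold. Activity normalized to DMSO and no-cell wells. IC50 from a four-parameter fit.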

[1] = Clearance in Sprague-Dawley rat at 0.25 to 0.5 mg/kg, iv measured up to 24 hrs by LC-MS/MS analysis; type: ADME, organism-based; conditions: in vivo, dose 0.25-0.5 mg/kg
Summary of the method: (§1)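 Male SD rats (0.27–0.30 kg), acclimated. Single IV bolus via femoral vein at 0.25 or 0.5 mg/kg in 31.6% DMA/36.8% ethanol/31.6% PEG. Jugular blood at predose, 5, 15, 30 min, 1, 2, 4, 6, 8, 24 h, collected into K2-EDTA; plasma spun at 4 °C, stored −80 °C until analysis.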

[2] = Half life in Sprague-Dawley rat at 0.25 to 0.5 mg/kg, iv measured up to 24 hrs by LC-MS/MS analysis; type: ADME, organism-based; conditions: in vivo, dose 0.25-0.5 mg/kg; summary of the method: as §1

5'-nucleotidase, sequence (P21589 whole entry): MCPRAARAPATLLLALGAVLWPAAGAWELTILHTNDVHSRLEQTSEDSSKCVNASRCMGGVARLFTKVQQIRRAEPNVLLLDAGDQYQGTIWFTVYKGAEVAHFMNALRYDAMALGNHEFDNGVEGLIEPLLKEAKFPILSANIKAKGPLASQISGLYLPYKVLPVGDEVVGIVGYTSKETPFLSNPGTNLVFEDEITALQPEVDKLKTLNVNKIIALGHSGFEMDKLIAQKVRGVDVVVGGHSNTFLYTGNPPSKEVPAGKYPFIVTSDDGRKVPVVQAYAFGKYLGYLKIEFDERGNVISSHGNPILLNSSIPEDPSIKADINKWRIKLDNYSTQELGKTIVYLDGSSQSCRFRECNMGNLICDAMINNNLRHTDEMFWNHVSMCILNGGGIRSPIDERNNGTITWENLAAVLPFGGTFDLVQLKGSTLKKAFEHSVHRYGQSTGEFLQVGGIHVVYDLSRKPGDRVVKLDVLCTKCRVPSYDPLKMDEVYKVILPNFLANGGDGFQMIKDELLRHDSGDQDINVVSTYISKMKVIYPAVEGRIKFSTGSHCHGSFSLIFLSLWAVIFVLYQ

Row | SMILES | IC50 (5'-nucleotidase) [nM] | clearance [1] [mL/min/kg] | half-life [2] [h]
1 | O=C(O)C(OC[C@H]1O[C@@H](n2cnc3c(NCc4ccccc4)nc(Cl)nc32)[C@H](O)[C@@H]1O)P(=O)(O)O (stereo partly specified) | 110 |  | 
2 | O=P(O)(O)COC[C@H]1O[C@@H](n2cnc3c(NCc4ccccc4)nc(Cl)nc32)[C@H](O)[C@@H]1O | 58 |  | 
3 | O=P(O)(O)COC[C@H]1O[C@@H](n2cnc3c(NCC4CCCC4)nc(Cl)nc32)[C@H](O)[C@@H]1O | 124 |  | 
4 | C[C@H](Nc1nc(Cl)nc2c1cnn2[C@@H]1O[C@H](COCP(=O)(O)O)[C@@H](O)[C@H]1O)c1ccc(F)cc1 |  | 0.333 | 4.5
5 | CN(Cc1ccccc1Cl)c1nc(Cl)nc2c1ncn2[C@@H]1O[C@H](COCP(=O)(O)O)[C@@H](O)[C@H]1O | 46 |  | 
6 | C[C@H](Nc1cc(Cl)nc2c1cnn2[C@@H]1O[C@H](COCP(=O)(O)O)[C@@H](O)[C@H]1O)c1ccc(F)cc1 |  | 0.3 | 4
7 | O=P(O)(O)COC[C@H]1O[C@@H](n2cnc3c(N4CCCC4)nc(Cl)nc32)[C@H](O)[C@@H]1O | 45 |  | 
8 | Cn1cc(CNc2nc(Cl)nc3c2ncn3[C@@H]2O[C@H](COCP(=O)(O)O)[C@@H](O)[C@H]2O)cn1 | 201 |  | 
9 | O=P(O)(O)COC[C@H]1O[C@@H](n2cnc3c(NCCc4ccccc4)nc(Cl)nc32)[C@H](O)[C@@H]1O | 105 |  | 
10 | O=P(O)(O)COC[C@H]1O[C@@H](n2cnc3c(NC4CCCC4)nc(COC4CCNC4)nc32)[C@H](O)[C@@H]1O (stereo partly specified) | > 10000 |  | 
11 | O=P(O)(O)COC[C@H]1O[C@@H](n2cnc3c(NC4CCCC4)cc(Cl)nc32)[C@H](O)[C@@H]1O | 33 |  | 
12 | O=P(O)(O)COC[C@H]1O[C@@H](n2ncc3c(NC4CCCC4)cc(Cl)nc32)[C@H](O)[C@@H]1O | 4.5 |  | 
13 | O=P(O)(O)COC[C@H]1O[C@@H](n2cnc3c(NC4CCCC4)nc(-c4ccccc4)nc32)[C@H](O)[C@@H]1O | 245 |  | 
14 | O=P(O)(O)COC[C@H]1O[C@@H](n2cnc3c(N[C@@H]4CCOC4)nc(Cl)nc32)[C@H](O)[C@@H]1O | 84 |  | 
15 | O=P(O)(O)COC[C@H]1O[C@@H](n2cnc3c(NCCc4ccccc4F)nc(Cl)nc32)[C@H](O)[C@@H]1O | 121 |  | 
16 | O=P(O)(O)CCCOC[C@H]1O[C@@H](n2cnc3c(NCc4ccccc4)nc(Cl)nc32)[C@H](O)[C@@H]1O | > 10000 |  | 
17 | O=P(O)(O)COC[C@H]1O[C@@H](n2cnc3c(NC4CCC4)nc(Cl)nc32)[C@H](O)[C@@H]1O | 83 |  | 

Row | SMILES | IC50 (5'-nucleotidase) [nM] | clearance [1] [mL/min/kg] | half-life [2] [h]
18 | O=P(O)(O)COC[C@H]1O[C@@H](n2cnc3c(NC4CCCC4)nc(COc4ccccc4)nc32)[C@H](O)[C@@H]1O | 13 |  | 
19 | O=P(O)(O)COC[C@H]1O[C@@H](n2cnc3c(NCc4ccccc4Cl)nc(Cl)nc32)[C@H](O)[C@@H]1O | 46 |  | 
20 | O=P(O)(O)CCOC[C@H]1O[C@@H](n2cnc3c(NCc4ccccc4)nc(Cl)nc32)[C@H](O)[C@@H]1O | > 10000 |  | 
21 | O=P(O)(O)OP(=O)(O)OC[C@H]1O[C@@H](n2cnc3c(NCc4ccccc4)nc(Cl)nc32)[C@H](O)[C@@H]1O | 0.4 |  | 
22 | Cc1ccccc1-c1nc(NC2CCCC2)c2ncn([C@@H]3O[C@H](COCP(=O)(O)O)[C@@H](O)[C@H]3O)c2n1 | 3500 |  | 
23 | O=P(O)(O)COC[C@H]1O[C@@H](n2cnc3c(NC4CCCC4)nc(Cl)nc32)[C@H](O)[C@@H]1O | 26 | 6.17 | 0.97
24 | O=P(O)(O)COC[C@H]1O[C@@H](n2cnc3c(NCc4ccccn4)nc(Cl)nc32)[C@H](O)[C@@H]1O | 382 |  | 
25 | O=P(O)(O)COC[C@H]1O[C@@H](n2cnc3c(NC4CC4)nc(Cl)nc32)[C@H](O)[C@@H]1O | 588 |  | 
26 | COc1ccccc1CCNc1nc(Cl)nc2c1ncn2[C@@H]1O[C@H](COCP(=O)(O)O)[C@@H](O)[C@H]1O | 173 |  | 
27 | C[C@H](Nc1nc(Cl)nc2c1ncn2[C@@H]1O[C@H](COCP(=O)(O)O)[C@@H](O)[C@H]1O)c1ccccc1 | 65 | 2.33 | 1.2
28 | C[C@@H](Nc1nc(Cl)nc2c1ncn2[C@@H]1O[C@H](COCP(=O)(O)O)[C@@H](O)[C@H]1O)c1ccccc1 | 156 |  | 
29 | C[C@H](Nc1nc(Cl)nc2c1cnn2[C@@H]1O[C@H](COCP(=O)(O)O)[C@@H](O)[C@H]1O)c1ccccc1 |  | 0.517 | 2.4
30 | COCc1nc(NC2CCCC2)c2ncn([C@@H]3O[C@H](COCP(=O)(O)O)[C@@H](O)[C@H]3O)c2n1 | 118 |  | 
31 | O=C(O)C(OC[C@H]1O[C@@H](n2cnc3c(NCc4ccccc4)nc(Cl)nc32)[C@H](O)[C@@H]1O)C(=O)O | 1000 |  | 
32 | O=P(O)(O)COC[C@H]1O[C@@H](n2cnc3c(N4CCOCC4)nc(Cl)nc32)[C@H](O)[C@@H]1O | 148 |  | 
33 | CC(C)Nc1nc(Cl)nc2c1ncn2[C@@H]1O[C@H](COCP(=O)(O)O)[C@@H](O)[C@H]1O | 192 |  | 
34 | Cn1cnnc1CNc1nc(Cl)nc2c1ncn2[C@@H]1O[C@H](COCP(=O)(O)O)[C@@H](O)[C@H]1O | 3200 |  | 
